High-throughput results (PubChem BioAssay)
This is a sample that favours compounds with a hit; in the whole collection about 3.5% have one here.
RGS4 act: potentiators or activators of RGS4. hit rate 0.92% among 310,000. B-score at 10 µM. HEK293 M3R/inducible RGS4, carbachol calcium flux Fluo4; active compounds read low;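 active = B-score of the integrated calcium signal more than 4 SD below the library mean, with starting fluorescence not abnormally high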;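 note: negative B-score means reduced calcium response which marks RGS4 activation or potentiation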
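Material: M3R-expressing HEK293 line, RGS4 induced by doxycycline | Schedule: Overnight RGS4 induction, 30 min dye load 37 °C, 20 min compound RT | Measured by: Fluo4 fluorescence kinetic imaging of calcium | Read-out: Integrated calcium ratio converted to B score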
MrgX1 antag: human MrgX1 receptor antagonism, primary screen. Q96LB2. MRGX1-HEK293 calcium flux, Fluo-4, BAM8-22 antagonism; active compounds read low. B-score at 10 µM. hit rate 1.3% among 310,000;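 active = calcium-response B-score plate-corrected more than 3 library SD below zero, starting fluorescence within 5 deviations, no agonist response on first addition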;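 note: peak minus trough fluorescence over baseline after final BAM8-22 challenge near maximal dose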
Target sequence (Q96LB2 whole entry, looked up): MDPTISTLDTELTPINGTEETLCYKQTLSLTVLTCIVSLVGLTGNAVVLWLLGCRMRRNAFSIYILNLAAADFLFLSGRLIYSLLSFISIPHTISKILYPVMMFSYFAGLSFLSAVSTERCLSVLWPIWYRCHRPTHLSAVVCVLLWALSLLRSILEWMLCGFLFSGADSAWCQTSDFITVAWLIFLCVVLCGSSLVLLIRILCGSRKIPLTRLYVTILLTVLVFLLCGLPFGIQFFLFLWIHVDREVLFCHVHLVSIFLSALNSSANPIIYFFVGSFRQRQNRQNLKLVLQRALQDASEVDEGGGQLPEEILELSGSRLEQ
MrgX1 agonist: agonists of human MrgX1 receptor; hit rate 0.44% among 310,000; B-score at 10 µM; MrgX1-HEK293 cells, Fluo-4 calcium fluorescence, agonist mode; active compounds read high; Q96LB2;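 active = calcium response B-score plate-corrected fluorescence ratio at least 3 library SD, with starting fluorescence B-score inside 5 SD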
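Material – MrgX1-expressing HEK293 cells · Input – 15,000 cells seeded per well · Dosing – compound as first of three additions · Times – overnight seeding, then 1 h dark dye loading · Measured by – kinetic Fluo-4 NW fluorescence of intracellular calcium · Read-out – B-scored fluorescence response ratio · Benchmarks – positive and negative control wells on each plate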
RGS4 block: human RGS4 inhibition | P49798 | HEK293 M3R/RGS4 inducible, Fluo-4 calcium flux; active compounds read high; triggered by carbachol at its EC20 | B-score at 10 µM | hit rate 0.45% among 310,000 | AID 463165;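 active = B-score, a plate-corrected calcium signal, over three deviations above library mean, with baseline fluorescence within five deviations of library mean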;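 note: RGS4 expression induced by doxycycline in cells with stable M3 receptor; B-score is computed from the integrated fluorescence ratio over baseline after carbachol; higher B-score means a larger calcium signal and so more RGS4 inhibition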
Target sequence (P49798 whole entry, looked up): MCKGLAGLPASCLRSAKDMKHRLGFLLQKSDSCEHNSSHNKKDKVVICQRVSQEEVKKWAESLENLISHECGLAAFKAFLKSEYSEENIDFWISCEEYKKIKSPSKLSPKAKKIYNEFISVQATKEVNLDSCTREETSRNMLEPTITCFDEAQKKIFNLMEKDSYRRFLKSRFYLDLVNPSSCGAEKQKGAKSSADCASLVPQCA
MrgX1 allo act: human MrgX1 positive allosteric modulation, primary screen | Q96LB2 | MrgX1-HEK293, Fluo-4 calcium flux, FDSS; active compounds read high | B-score at 10 µM | hit rate 0.63% among 310,000;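 active = plate-corrected calcium response at least 3 library SD above typical, normal starting fluorescence, not activating the receptor alone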;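 note: compound read alongside a low EC10 to EC30 dose of BAM8-22 agonist; peak minus trough fluorescence over baseline measured at the second addition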
Large screens that a line does not name were inactive.

CCc1nnc(NC(=O)CSC(=S)N2CCOCC2)s1	none
Cn1ccnc1C1CCCCN1C(=O)c1cc(COc2ccc(F)cc2Cl)on1 (stereo unspecified)	RGS4 act -7.4
CCOC(=O)c1cc2c(ccn2C)n1Cc1ccccc1Cl	RGS4 act -7.31
O=Cc1ccc(Oc2ccc(F)cc2)nc1	MrgX1 antag -4.5
CCOc1ccc(C(=O)OCn2nnc3ccccc3c2=O)cc1OC	MrgX1 antag -7.6
CC1(C)CC(=O)c2sc(NS(C)(=O)=O)nc2C1	none
CNc1c(NS(=O)(=O)c2ccc(Cl)s2)c(=O)oc2ccccc12	none
CCc1oc(C(=O)OC)cc1CSC(=N)N	MrgX1 agonist 42.5
COc1ccc(/C=N\NC(=O)c2cc3c(ccc4ccccc43)o2)cc1O	RGS4 act -7.2
COc1ccc(S(=O)(=O)N(C)c2ccc(C(=O)Nc3c(C)n(C)n(-c4ccccc4)c3=O)cc2)cc1	none
CC1CC(C)CN(S(=O)(=O)c2cc3c(cc2Cl)NC(=O)CO3)C1 (stereo unspecified)	none
CC[C@H]1OC(=O)[C@H](C)[C@@H](O[C@H]2C[C@@](C)(OC)[C@@H](O)[C@H](C)O2)[C@H](C)[C@@H](O[C@@H]2O[C@H](C)C[C@H](N(C)C)[C@H]2O)[C@](C)(O)C[C@@H](C)C(=O)[C@H](C)[C@@H](O)[C@]1(C)O	none
O=C1/C(=C\c2cc(Br)cc(Br)c2O)SC(=S)N1Cc1ccccc1	MrgX1 antag -6.1
CC(C)(C)C(=O)/C(=C/c1ccc(Cl)cc1)n1cncn1	none
COc1cc(CNC2CCCC2)cc(Br)c1OCC(=O)Nc1ccccc1C	none
CCOC(=O)C1=C(COC(=O)/C=C/c2ccc(OC)cc2OC)NC(=O)NC1C (stereo unspecified)	none
CC(C)c1ccc(OCC(=O)NNC(=S)NC(=O)c2ccco2)c(Br)c1	RGS4 act -9.53
CC(C)(C)c1ccc(OCC(O)CN2CCc3ccccc3C2)cc1 (stereo unspecified)	none
COc1cc2ccccc2nn1	none
COc1ccc(-c2csc(NC(=O)c3ccc(C(C)(C)C)cc3)c2C(=O)O)cc1	MrgX1 allo act 14
COC(=O)C1CCN(c2ccc(C(N)=O)cc2[N+](=O)[O-])CC1	none
COC(=O)c1sc(S(=O)(=O)N2CCC(C(N)=O)CC2)c(C(=O)OC)c1C	none
Cn1ncc([N+](=O)[O-])c1C(=O)N/N=C/c1cccc([N+](=O)[O-])c1	MrgX1 antag -5.36
Cc1cc[n+](C(C)C(=O)c2ccc(-c3ccccc3)cc2)cc1 (stereo unspecified)	RGS4 act -9.4
O=[N+]([O-])c1ccc(-c2ccc(/C=N/Nc3nc(NCc4ccccc4)nc(N4CCOCC4)n3)o2)cc1	MrgX1 allo act 13.2
CNC(=O)CNC(=O)Nc1ccc(Cl)c(Cl)c1	none
Cc1ccc(S(=O)(=O)/N=C2/NC(=O)/C(=C/c3cccnc3)S2)cc1	MrgX1 agonist 31
CN1CCN(c2ccccc2NS(=O)(=O)c2ccc3c(c2)CCN3C(=O)C2CCC2)CC1	RGS4 act -9.8
CC(C)CCN(C(=O)Nc1ccccc1)C(C)c1cccs1 (stereo unspecified)	none
Cc1cccc(NC(=O)CCCCCN2C(=O)[C@@H]3Cc4ccccc4CN3C2=O)c1	none
CCCCC(=O)NC(=S)Nc1cccc(NC(=O)CC)c1	none
Clc1ccccc1/C=N/c1cc(-c2ccccc2)nn1-c1ccccc1	MrgX1 antag -4.9
COC(=O)C1=C(C)N(C)C(C)=C(C(=O)OC)C1c1ccc(F)c(Br)c1	RGS4 act -7.2
COc1ccc(OC)c(S(=O)(=O)N2CCC3(CC2)OCCN3S(=O)(=O)c2cccs2)c1	RGS4 act -7.54
Cc1cc(OC(=O)c2ccccc2Br)cc(=O)n1C	MrgX1 allo act 10.5
O=C(CSCc1cnn(-c2ccccc2)c1-n1cccc1)NCc1ccc2c(c1)OCO2	RGS4 act -7.3 (no result: MrgX1 antag, MrgX1 agonist, MrgX1 allo act)
COCCCN1C(=O)c2[nH]nc(-c3ccccc3O)c2C1c1cccc(Cl)c1 (stereo unspecified)	none
C=CCNC(=S)Nc1ccc(Cl)c(S(=O)(=O)N2CCOCC2)c1	none
O=C(COc1ccc2cc(-c3ccccc3)c(=O)oc2c1)NCC1CCC(C(=O)O)CC1 (stereo unspecified)	none
O=C(NC1CCCC1)c1cc(S(=O)(=O)N2CCCC2)ccc1Cl	none
Fc1ccc(N=c2ssnc2Cl)c(F)c1	MrgX1 agonist 35
O=C(c1c(F)c(F)c(F)c(F)c1F)N1CCN(c2cccc(C(F)(F)F)c2)CC1	RGS4 act -7.18
O=c1oc2ccccc2nc1/C=C(O)/C=C\c1ccccc1	MrgX1 allo act 8.6
Cc1cc(C(=O)NC2CCCc3c2cnn3-c2cccc(C)c2C)n(C)n1 (stereo unspecified)	none
Cc1c(CCC(=O)N2CCC(C(=O)O)CC2)c(=O)oc2cc3oc4c(c3cc12)CCCC4	none
COc1ccccc1CNC(=O)CN(c1cccc([N+](=O)[O-])c1)S(C)(=O)=O	MrgX1 allo act 11
COc1ccc(Nc2nnc(SCc3cc([N+](=O)[O-])cc4c3OCOC4)s2)cc1	MrgX1 antag -4.6
CCCCC(=O)N(c1ccc(C(=O)O)cc1)c1nc(-c2ccc(Cl)cc2)c(CC)s1	RGS4 act -7.4
Cc1ccc2c(c1)N(C)/C(=C/c1cccc[n+]1CCO)S2	RGS4 act -7.35
COc1cccc2sc(Nc3nc(-c4ccccn4)cs3)nc12	RGS4 act -8.67, MrgX1 allo act 7.81
O=S1(=O)c2ccccc2N=NN1Cc1ccc(Cl)c(Cl)c1	MrgX1 agonist 28.8
COc1cc(C(=O)N/N=C/c2ccc(OC(=O)c3ccccc3Cl)cc2)ccc1O	RGS4 act -11
COC(=O)c1sccc1NC(=O)CC1C(=O)NCCN1C(=O)c1ccc(N(C)C)cc1 (stereo unspecified)	none
Cc1cc(C)c(NC(=O)CNC(=O)c2cc([N+](=O)[O-])ccc2N2CCOCC2)c(C)c1	none
N#CC1=C(N)SC(N)=C(C#N)C1c1cccc(Oc2ccccc2)c1	MrgX1 antag -6.5
CN1CCN(c2nc3c(c(=O)n(C)c(=O)n3C)n2Cc2ccccc2F)CC1	none
COc1cc(C(=O)OCC(=O)Nc2cccc(S(=O)(=O)N3CCOCC3)c2)ccc1OCC(C)C	none
COC(=O)c1ccccc1SC(CC(=O)c1ccccc1)c1ccc(F)cc1 (stereo unspecified)	RGS4 act -7.1
CC(C)NC(=O)c1cnc(Sc2ncc(C(F)(F)F)cc2Cl)n1C	RGS4 act -7.6
CC(=O)Nc1sc2c(c1-c1nc3ccccc3s1)CCN(C(C)C)C2	MrgX1 agonist 27.5 (no result: RGS4 act, RGS4 block)
CCCCCn1c(N2CCC(Cc3ccccc3)CC2)nc2c1c(=O)[nH]c(=O)n2C	RGS4 act -9
COCC1=C(C(=O)OC)C(c2ccco2)n2ncnc2N1 (stereo unspecified)	none
O=C(Nc1ccc(OCC(F)(F)C(F)F)c(C(F)(F)F)c1)c1ccc(Cl)cc1	RGS4 act -7.76
